This is an account of results in publication PMC3634367 (Biochemistry, 2011).

Non-standard residues stand in square brackets, D forms with d. Residues, ends and D or L forms follow the SMILES beside them. pT = C[C@@H](OP(=O)(O)O)[C@H](N)C(=O)O; pS = N[C@@H](COP(=O)(O)O)C(=O)O

For test [1], the target named is truncated human arrestin-2 mutant comprised of residues 1-382 (tr-arr2_(1-382)) (human) (UniProt P49407). Briefly: ITC. (Isothermal titration calorimetry measures the heat released or taken up as one component is titrated into another.)
Chain of truncated human arrestin-2 mutant comprised of residues 1-382 (tr-arr2_(1-382)) (human) (P49407 1-382, change not shown): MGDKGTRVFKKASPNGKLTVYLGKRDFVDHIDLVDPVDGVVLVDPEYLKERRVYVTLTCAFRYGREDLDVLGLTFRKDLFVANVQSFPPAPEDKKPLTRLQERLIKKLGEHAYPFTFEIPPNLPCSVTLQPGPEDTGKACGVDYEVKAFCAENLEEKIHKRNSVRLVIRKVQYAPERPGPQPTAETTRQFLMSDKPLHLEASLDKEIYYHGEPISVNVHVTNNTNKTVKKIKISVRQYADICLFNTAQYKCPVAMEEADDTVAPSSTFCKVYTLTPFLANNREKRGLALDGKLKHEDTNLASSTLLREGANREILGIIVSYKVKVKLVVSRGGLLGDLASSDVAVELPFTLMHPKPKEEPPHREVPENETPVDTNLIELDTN
The target of test [2] is wild-type human arrestin-2 (wt-arr2_(1-418)) (human) (UniProt P49407). Briefly: ITC.
Chain of wild-type human arrestin-2 (wt-arr2_(1-418)) (human) (P49407 whole entry, the tested form may be a part): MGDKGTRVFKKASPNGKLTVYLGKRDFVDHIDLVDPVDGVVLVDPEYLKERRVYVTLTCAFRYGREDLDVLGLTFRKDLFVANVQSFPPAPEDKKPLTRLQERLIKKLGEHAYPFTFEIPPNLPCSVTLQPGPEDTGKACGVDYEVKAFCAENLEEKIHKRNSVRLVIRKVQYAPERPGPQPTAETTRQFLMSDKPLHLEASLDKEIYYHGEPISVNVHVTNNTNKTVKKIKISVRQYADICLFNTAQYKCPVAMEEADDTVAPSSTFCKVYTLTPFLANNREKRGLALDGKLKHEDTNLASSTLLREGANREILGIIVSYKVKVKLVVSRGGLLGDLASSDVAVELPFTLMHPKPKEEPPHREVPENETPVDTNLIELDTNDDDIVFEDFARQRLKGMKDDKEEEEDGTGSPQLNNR
Test [3] addresses T1, tr-arr2_1-382 (truncated human arrestin-2 mutant) (Homo sapiens, UniProt P49407). Briefly: Transferred NOESY NMR of arrestin-peptide mixture, truncated arrestin-2. The class given is binding. The note with it: 0.1 mM tr-arr2_1-382, 1 mM peptide (1:10), pH 6.9-7.1, 10°C, 600 MHz.
The target of test [4] is T2, wt-arr2_1-418 (full-length human arrestin-2) (Homo sapiens, UniProt P49407). Briefly: Transferred NOESY NMR of arrestin-peptide mixture, full-length arrestin-2. The class given is binding. The note with it: 0.1 mM wt-arr2_1-418, 1 mM peptide (1:10), pH 6.9-7.1, 10°C, 600 MHz.
T2 sequence (P49407 whole entry, the tested form may be a part): as above
In test [5] the target is T1, tr-arr2_1-382 (truncated human arrestin-2 mutant). Briefly: Isothermal titration calorimetry. Type of test: binding. The gist of the method:
(§1)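 Untagged protein from E. coli BL21, purified by ammonium sulfate precipitation, heparin affinity and size exclusion. ITC at 283K in 10 mM NaH2PO4 pH 7.0, 100 mM NaCl: cell arrestin-2 0.01 mM, syringe test peptide 0.5 mM. 13 injections of 15 ul, 210 s apart, up to 2-fold peptide excess. Peptide dilution heats into buffer run as control. Isotherms fitted to one-site, 1:1 model.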

Test [6] has as its target T2, wt-arr2_1-418 (full-length human arrestin-2). Briefly: Isothermal titration calorimetry. The class given is binding. The gist of the method: as §1
The next test deals with arrestin-2. The note with it: doubly phosphorylated Thr419-ASN439 peptide of CB1 C-terminus; cited from earlier work.
[7] abbreviates: ITC, 283K, 10 mM NaH2PO4 pH 7.0, 100 mM NaCl.

T1 sequence (P49407 1-382, change not shown): as the sequence (P49407 1-382, change not shown) above

As a reminder, the Kd is the free concentration of one partner at which half of the binding sites on the other are occupied at equilibrium, for simple one-to-one binding. With “CB1^5P_(454-473), pentaphosphorylated peptide mimicking residues 454-473 of CB1”, the Kd in test [1] is 2200 nM; in test [2] it was 116 µM.

As to TVKIAKVTMSVSTDTSAEAL [CB1_454-473], the “nOe change on addition of arrestin / interaction” value in test [3] and in test [4] was “no additional peaks in the nOe spectra compared to the free peptide spectrum suggesting little or no interaction” throughout. Also, the “interaction by ITC” value in test [5] (setting [7]) and in test [6] (setting [7]) was “no indication of an interaction” throughout.

Take `CC[C@H](C)[C@H](NC(=O)[C@H](CCCCN)NC(=O)[C@@H](NC(=O)[C@@H](N)[C@@H](C)O)C(C)C)C(=O)N[C@@H](C)C(=O)N[C@@H](CCCCN)C(=O)N[C@H](C(=O)N[C@H](C(=O)N[C@@H](CCSC)C(=O)N[C@@H](COP(=O)(O)O)C(=O)N[C@H](C(=O)N[C@@H](COP(=O)(O)O)C(=O)N[C@H](C(=O)N[C@@H](CC(=O)O)C(=O)N[C@H](C(=O)N[C@@H](COP(=O)(O)O)C(=O)N[C@@H](C)C(=O)N[C@@H](CCC(=O)O)C(=O)N[C@@H](C)C(=O)N[C@@H](CC(C)C)C(=O)O)[C@@H](C)OP(=O)(O)O)[C@@H](C)O)C(C)C)[C@@H](C)OP(=O)(O)O)C(C)C` [CB1^5P454-473] (H-TVKIAKV[pT]M[pS]V[pS]TD[pT][pS]AEAL-OH): the Kd in test [5] was approximately 2200 nM; in test [6], approximately 116 µM.

As to “doubly phosphorylated version of a peptide corresponding to residues Thr419-ASN439 of the CB1 C-terminus: doubly phosphorylated peptide corresponding to residues Thr419-ASN439 of the CB1 C-terminus, responsible for desensitization”, in the test on arrestin-2, the “binding and bound conformation” value is “binds to arrestin-2 and adopts helical conformations in the vicinity of the phosphorylated residues”.
